Assay results reported in ChEMBL document CHEMBL4393740, “Preparation and biological evaluation of soluble tetrapeptide epoxyketone proteasome inhibitors” (Bioorg Med Chem, 2019).

Columns and labels:
[1] = biological target: T1, Proteasome Macropain subunit MB1 (Homo sapiens, UniProt P28074); assay: Inhibition of human chymotrypsin-like activity of 20S proteasome using Suc-LLVY-AMC as substrate pre-incubated for 10 mins followed by substrate addition and measured after 1 hr by spectrofluorimetry
T1 sequence (P28074 whole entry): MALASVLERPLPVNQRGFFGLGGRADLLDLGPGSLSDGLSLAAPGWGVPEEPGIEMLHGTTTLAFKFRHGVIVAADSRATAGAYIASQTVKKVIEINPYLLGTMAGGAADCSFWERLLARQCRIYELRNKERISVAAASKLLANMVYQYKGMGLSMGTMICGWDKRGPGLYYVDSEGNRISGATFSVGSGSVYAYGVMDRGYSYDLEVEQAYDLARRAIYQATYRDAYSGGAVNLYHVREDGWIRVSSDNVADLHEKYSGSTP

RPMI-8226 = assay: Cytotoxicity against human RPMI8226 cells assessed as cell viability measured after 72 hrs by celltiter96 aqueous cell proliferation assay; assay type: functional, cell-based; details: RPMI-8226, 72 h
How it was run: (§1)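 Suspension cells in log phase plated at 5000 (RPMI8226) or 10000 (U266B1) cells per well. Viability read after 72 h by MTS-type CellTiter 96 AQueous One assay on a plate reader. IC50 reported, three repeats.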

U-266 = assay: Cytotoxicity against human U266B1 cells assessed as cell viability measured after 72 hrs by celltiter96 aqueous cell proliferation assay; assay type: functional, cell-based; details: U-266, 72 h; how it was run: as §1
[2] = Half life in rat liver microsomes at 1 uM pre-incubated for 5 mins followed by NADP+ addition and measured up to 20 mins by LC-MS analysis; assay type: ADME, Microsome
[3] = Half life in dog liver microsomes at 1 uM pre-incubated for 5 mins followed by NADP+ addition and measured up to 20 mins by LC-MS analysis; assay type: ADME, Canis lupus familiaris, Microsome
ARH-77 = assay: Antitumour activity against human ARH77 cells xenografted in nude mouse assessed as tumor growth at 5mg/kg, iv dosed at day 1 ,4, 8 ,11, 15 and 18 for 3 weeks and measured every 2 days by caliper method relative to control; assay type: functional
How it was run: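 Nude mice given subcutaneous 1 × 10^7 ARH77 cells. Randomized at mean tumour 100-150 mm3 into treatment and control groups, n = 5. Dosed i.v. 5 mg/kg on days 1, 4, 8, 11, 15 and 18 for 3 weeks. Tumours sized by caliper, V = length×width²/2, RTV = Vt/V0. T/C% = mean RTV treated / mean RTV control × 100.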

[4] = Half life in monkey liver microsomes at 1 uM pre-incubated for 5 mins followed by NADP+ addition and measured up to 20 mins by LC-MS analysis; assay type: ADME, Macaca mulatta, Microsome; details: rhesus monkey
[5] = biological target: Voltage-gated inwardly rectifying potassium channel KCNH2 (Homo sapiens, UniProt Q12809); assay: Inhibition of human ERG in HEK293 cells assessed as effect on QT interval; assay type: cell-based
Chain of Voltage-gated inwardly rectifying potassium channel KCNH2 (Q12809 whole entry): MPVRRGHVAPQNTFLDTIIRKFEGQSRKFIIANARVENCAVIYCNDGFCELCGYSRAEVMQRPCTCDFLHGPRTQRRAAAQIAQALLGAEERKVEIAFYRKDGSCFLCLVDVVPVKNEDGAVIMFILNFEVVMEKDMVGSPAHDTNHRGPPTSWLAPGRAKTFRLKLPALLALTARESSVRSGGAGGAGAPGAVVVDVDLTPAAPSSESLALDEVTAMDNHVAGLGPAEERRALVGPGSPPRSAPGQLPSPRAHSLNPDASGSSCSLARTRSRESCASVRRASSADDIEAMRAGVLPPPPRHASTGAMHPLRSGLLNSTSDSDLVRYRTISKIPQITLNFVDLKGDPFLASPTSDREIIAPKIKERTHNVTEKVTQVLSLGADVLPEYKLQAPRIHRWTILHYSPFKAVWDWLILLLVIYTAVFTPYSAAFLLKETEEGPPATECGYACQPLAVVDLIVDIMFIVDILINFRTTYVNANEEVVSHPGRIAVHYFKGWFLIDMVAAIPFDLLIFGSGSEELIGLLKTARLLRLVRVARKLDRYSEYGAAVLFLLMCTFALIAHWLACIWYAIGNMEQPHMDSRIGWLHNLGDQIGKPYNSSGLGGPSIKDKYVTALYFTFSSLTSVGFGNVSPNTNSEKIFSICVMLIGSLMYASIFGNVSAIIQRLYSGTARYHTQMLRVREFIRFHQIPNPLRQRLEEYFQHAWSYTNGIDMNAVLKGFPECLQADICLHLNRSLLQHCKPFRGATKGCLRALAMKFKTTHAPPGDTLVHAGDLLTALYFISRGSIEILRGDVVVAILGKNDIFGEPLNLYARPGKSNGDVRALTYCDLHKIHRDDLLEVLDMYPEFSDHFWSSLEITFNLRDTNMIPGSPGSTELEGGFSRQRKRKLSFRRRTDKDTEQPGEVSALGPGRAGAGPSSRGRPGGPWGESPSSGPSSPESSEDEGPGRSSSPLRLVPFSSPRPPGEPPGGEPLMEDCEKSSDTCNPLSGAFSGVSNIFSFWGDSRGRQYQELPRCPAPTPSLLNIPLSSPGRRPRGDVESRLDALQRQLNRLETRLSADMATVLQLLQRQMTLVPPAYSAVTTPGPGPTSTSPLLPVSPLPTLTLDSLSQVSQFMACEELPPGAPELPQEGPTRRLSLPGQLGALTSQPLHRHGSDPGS

[6] = Intrinsic clearance in human liver microsomes at 1 uM pre-incubated for 5 min followed by NADP+ addition and measured up to 20 mins by LC-MS analysis; assay type: ADME, Microsome; details: read-out: CLH
How it was run: (§2)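 Mixture held 1 µM compound, 0.5 mg/mL microsomal protein (in-house pooled Balb/c mouse or pooled human), 100 mM Tris-HCl pH 7.4, and an NADPH-generating system (5 mM isocitric acid, 0.2 U/mL isocitric dehydrogenase, 5 mM MgCl2, 1 mM NADP+). Preincubated 5 min at 37 °C, started with NADP+, sampled at 0, 5, 10, 20 min. Quenched with cold acetonitrile containing 1 µM phenytoin internal standard. Compound loss measured by LC-MS/MS. Controls omitted NADPH and/or microsomes.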

[7] = Intrinsic clearance in monkey liver microsomes at 1 uM pre-incubated for 5 min followed by NADP+ addition and measured up to 20 mins by LC-MS analysis; assay type: ADME, Macaca mulatta, Microsome; details: rhesus monkey, read-out: CLH
[8] = Half life in BALB/c mouse liver microsomes at 1 uM pre-incubated for 5 mins followed by NADP+ addition and measured up to 20 mins by LC-MS analysis; assay type: ADME, Microsome; how it was run: as §2
[9] = Intrinsic clearance in rat liver microsomes at 1 uM pre-incubated for 5 mins followed by NADP+ addition and measured up to 20 mins by LC-MS analysis; assay type: ADME, Microsome; details: read-out: CLH
[10] = Half life in human liver microsomes at 1 uM pre-incubated for 5 mins followed by NADP+ addition and measured up to 20 mins by LC-MS analysis; assay type: ADME, Microsome; how it was run: as §2
[11] = Intrinsic clearance in dog liver microsomes at 1 uM pre-incubated for 5 mins followed by NADP+ addition and measured up to 20 mins by LC-MS analysis; assay type: ADME, Canis lupus familiaris, Microsome; details: read-out: CLH
[12] = Intrinsic clearance in BALB/c mouse liver microsomes at 1 uM pre-incubated for 5 mins followed by NADP+ addition and measured up to 20 mins by LC-MS analysis; assay type: ADME, Microsome; details: read-out: CLH; how it was run: as §2

## Cc1cc(C(=O)N[C@@H](CCc2ccccc2)C(=O)N[C@H](C(=O)N[C@@H](Cc2ccccc2)C(=O)N[C@@H](CC(C)C)C(=O)[C@@]2(C)CO2)[C@@H](C)O)no1
[1]; read-out: IC50
  IC50: 48.3 nM

## Cc1cc(C(=O)N[C@@H](CC(C)C)C(=O)N[C@@H](CC(C)C)C(=O)N[C@@H](Cc2ccccc2)C(=O)N[C@@H](CC(C)C)C(=O)[C@@]2(C)CO2)no1
[1]; read-out: IC50
  IC50: 41.5 nM

## Cc1cc(C(=O)N[C@@H](CCc2ccccc2)C(=O)N[C@H](C(=O)N[C@@H](Cc2ccccc2)C(=O)N[C@@H](CC(C)C)C(=O)[C@@]2(C)CO2)C2CC2)no1
[1]; read-out: IC50
  IC50: 32 nM

## Cc1cc(C(=O)N[C@@H](CCc2ccccc2)C(=O)N[C@H](C(=O)N[C@@H](Cc2ccccc2)C(=O)N[C@@H](CC(C)C)C(=O)[C@@]2(C)CO2)C2CCCCC2)no1
RPMI-8226
  IC50: 14.7 nM
U-266
  IC50: 23.2 nM
[1]; read-out: IC50
  IC50: 30.8 nM

## COC[C@H](NC(=O)c1cc(C)on1)C(=O)N[C@@H](CC(C)C)C(=O)N[C@@H](Cc1ccccc1)C(=O)N[C@@H](CC(C)C)C(=O)[C@@]1(C)CO1
[1]; read-out: IC50
  IC50: 30.6 nM

## Cc1cc(C(=O)N[C@@H](Cc2cc3ccccc3[nH]2)C(=O)N[C@@H](CC(C)C)C(=O)N[C@@H](Cc2ccccc2)C(=O)N[C@@H](CC(C)C)C(=O)[C@@]2(C)CO2)no1
[1]; read-out: IC50
  IC50: 25.5 nM

## CC(C)C[C@H](NC(=O)[C@H](CCc1ccccc1)NC(=O)CN1CCOCC1)C(=O)N[C@@H](Cc1ccccc1)C(=O)N[C@@H](CCc1ccccc1)C(=O)[C@@]1(C)CO1
[1]; read-out: IC50
  IC50: 729 nM

## Cc1cc(C(=O)N[C@@H](Cc2cscn2)C(=O)N[C@@H](CC(C)C)C(=O)N[C@@H](Cc2ccccc2)C(=O)N[C@@H](CC(C)C)C(=O)[C@@]2(C)CO2)no1
[1]; read-out: IC50
  IC50: 20.6 nM

## CC[C@H](NC(=O)[C@H](Cc1ccccc1)NC(=O)[C@H](CC(C)C)NC(=O)[C@H](CCc1ccccc1)NC(=O)CN1CCOCC1)C(=O)[C@@]1(C)CO1
[1]; read-out: IC50
  IC50: 77.1 nM

## Cc1cc(C(=O)NCC(=O)N[C@@H](CC(C)C)C(=O)N[C@@H](Cc2ccccc2)C(=O)N[C@@H](CC(C)C)C(=O)[C@@]2(C)CO2)no1
[1]; read-out: IC50
  IC50: 56.5 nM

## CC(C)C[C@H](NC(=O)[C@H](Cc1cscn1)NC(=O)c1cnccn1)C(=O)N[C@@H](Cc1ccccc1)C(=O)N[C@@H](CC(C)C)C(=O)[C@@]1(C)CO1
[1]; read-out: IC50
  IC50: 38.8 nM

## CC(C)C[C@H](NC(=O)[C@H](CCc1ccccc1)NC(=O)CN1CCOCC1)C(=O)N[C@@H](Cc1cscn1)C(=O)N[C@@H](CC(C)C)C(=O)[C@@]1(C)CO1
RPMI-8226
  IC50: 76.9 nM
U-266
  IC50: 56.5 nM
[1]; read-out: IC50
  IC50: 26.8 nM

## CC(C)C[C@H](NC(=O)[C@H](Cc1cscn1)NC(=O)CO)C(=O)N[C@@H](Cc1ccccc1)C(=O)N[C@@H](CC(C)C)C(=O)[C@@]1(C)CO1
[1]; read-out: IC50
  IC50: 52.1 nM

## CC(C)C[C@H](NC(=O)[C@H](Cc1cscn1)NC(=O)c1cc(Cl)ccc1Cl)C(=O)N[C@@H](Cc1ccccc1)C(=O)N[C@@H](CC(C)C)C(=O)[C@@]1(C)CO1
[1]; read-out: IC50
  IC50: 64.8 nM

## Cc1cc(C(=O)N[C@@H](CCc2ccccc2)C(=O)N[C@@H](CC2CCCC2)C(=O)N[C@@H](Cc2ccccc2)C(=O)N[C@@H](CC(C)C)C(=O)[C@@]2(C)CO2)no1
[1]; read-out: IC50
  IC50: 36.6 nM

## CC(C)C[C@H](NC(=O)[C@H](CCc1ccccc1)NC(=O)CN1CCOCC1)C(=O)N[C@@H](Cc1ccccc1)C(=O)N[C@@H](Cc1ccccc1)C(=O)[C@@]1(C)CO1
[1]; read-out: IC50
  IC50: 140 nM

## Cc1cc(C(=O)N[C@@H](CCc2ccccc2)C(=O)N[C@@H](Cc2cscn2)C(=O)N[C@@H](Cc2ccccc2)C(=O)N[C@@H](CC(C)C)C(=O)[C@@]2(C)CO2)no1
[1]
  IC50: Not Active

## COC[C@H](NC(=O)c1cc(C)on1)C(=O)NCC(=O)N[C@@H](Cc1ccccc1)C(=O)N[C@@H](CC(C)C)C(=O)[C@@]1(C)CO1
[1]
  IC50: Not Active

## Cc1cc(C(=O)N[C@@H](CCc2ccccc2)C(=O)N[C@@H](Cc2ccccn2)C(=O)N[C@@H](Cc2ccccc2)C(=O)N[C@@H](CC(C)C)C(=O)[C@@]2(C)CO2)no1
[1]
  IC50: Not Active

## CCCC[C@H](NC(=O)[C@H](CC(C)C)NC(=O)[C@H](CCc1ccccc1)NC(=O)CN1CCOCC1)C(=O)N[C@@H](CC(C)C)C(=O)[C@@]1(C)CO1
[1]; read-out: IC50
  IC50: 162 nM

## CC[C@H](NC(=O)[C@H](CC(C)C)NC(=O)[C@H](CCc1ccccc1)NC(=O)CN1CCOCC1)C(=O)N[C@@H](CC(C)C)C(=O)[C@@]1(C)CO1
[1]; read-out: IC50
  IC50: 98.2 nM

## Cc1cc(C(=O)N[C@H](C(=O)N[C@@H](CC(C)C)C(=O)N[C@@H](Cc2ccccc2)C(=O)N[C@@H](CC(C)C)C(=O)[C@@]2(C)CO2)C2CC2)no1
[1]; read-out: IC50
  IC50: 43.1 nM

## Cc1cc(C(=O)N[C@@H](Cc2ccccn2)C(=O)N[C@@H](CC(C)C)C(=O)N[C@@H](Cc2ccccc2)C(=O)N[C@@H](CC(C)C)C(=O)[C@@]2(C)CO2)no1
[1]; read-out: IC50
  IC50: 60.7 nM

## CC(C)C[C@H](NC(=O)[C@H](CCc1ccccc1)NC(=O)CN1CCOCC1)C(=O)NCC(=O)N[C@@H](CC(C)C)C(=O)[C@@]1(C)CO1
[1]
  IC50: Not Active

## CCCC[C@H](NC(=O)[C@H](Cc1ccccc1)NC(=O)[C@H](CC(C)C)NC(=O)[C@H](CCc1ccccc1)NC(=O)CN1CCOCC1)C(=O)[C@@]1(C)CO1
[1]; read-out: IC50
  IC50: 52.2 nM

## CC(C)C[C@H](NC(=O)[C@H](Cc1cc2ccccc2s1)NC(=O)CN1CCOCC1)C(=O)N[C@@H](Cc1ccccc1)C(=O)N[C@@H](CC(C)C)C(=O)[C@@]1(C)CO1
RPMI-8226
  IC50: 53.8 nM
U-266
  IC50: 33.2 nM
[1]; read-out: IC50
  IC50: 34.1 nM

## CC(C)C[C@H](NC(=O)[C@H](Cc1ccsc1)NC(=O)CN1CCOCC1)C(=O)N[C@@H](Cc1ccccc1)C(=O)N[C@@H](CC(C)C)C(=O)[C@@]1(C)CO1
RPMI-8226
  IC50: 34.6 nM
U-266
  IC50: 23.8 nM
[1]; read-out: IC50
  IC50: 44.9 nM

## CC(C)C[C@H](NC(=O)[C@H](CCc1ccccc1)NC(=O)CN1CCOCC1)C(=O)N[C@@H](Cc1cc2ccccc2s1)C(=O)N[C@@H](CC(C)C)C(=O)[C@@]1(C)CO1
RPMI-8226
  IC50: 86.6 nM
U-266
  IC50: 80.5 nM
[1]; read-out: IC50
  IC50: 37.5 nM

## CC[C@H](NC(=O)[C@H](CCc1ccccc1)NC(=O)c1cc(C)on1)C(=O)N[C@@H](Cc1ccccc1)C(=O)N[C@@H](CC(C)C)C(=O)[C@@]1(C)CO1
RPMI-8226
  IC50: 47 nM
U-266
  IC50: 45.5 nM
[1]; read-out: IC50
  IC50: 36.8 nM

## COC[C@H](NC(=O)[C@H](CCc1ccccc1)NC(=O)c1cc(C)on1)C(=O)N[C@@H](Cc1ccccc1)C(=O)N[C@@H](CC(C)C)C(=O)[C@@]1(C)CO1
[1]; read-out: IC50
  IC50: 50.9 nM

## CC(C)C[C@H](NC(=O)[C@H](CCc1ccccc1)NC(=O)CN1CCOCC1)C(=O)N[C@@H](Cc1ccccc1)C(=O)N[C@@H](CC(C)C)C(=O)[C@@]1(C)CO1 [CARFILZOMIB]
[2]
  half-life at 1 µM: 37.2 s
[3]
  half-life at 1 µM: 14.6 s
ARH-77
  T/C: 34.6%
[4]
  half-life at 1 µM: < 60 s
[5]
  IC50: 92100 nM
[6]
  microsomal CLint at 1 µM: 4850 µL/min/mg
[7]
  microsomal CLint at 1 µM: > 1390 µL/min/mg
[8]
  half-life at 1 µM: 20.4 s
RPMI-8226
  IC50: 39.1 nM
[9]
  microsomal CLint at 1 µM: 2230 µL/min/mg
[10]
  half-life at 1 µM: 17.2 s
[11]
  microsomal CLint at 1 µM: 5670 µL/min/mg
[12]
  microsomal CLint at 1 µM: 4100 µL/min/mg
U-266
  IC50: 35.7 nM
